Data reported in ChEMBL document CHEMBL1125299, “Novel positive inotropic agents: synthesis and biological activities of 6-(3-amino-2-hydroxypropoxy)-2(1H)-quinolinone derivatives” (1992).

Legend:
[1] = organism: Canis familiaris; test: The chronotropic effect tested in vitro by using isolated blood-perfused dog heart preparations; assay type: functional, Canis lupus familiaris
How it was run: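 Isolated dog sinoatrial node preparation, cross-circulated through cannulated arteries with blood from a pentobarbital-anesthetized, heparinized donor dog. Compounds were given intra-arterially by microsyringe, and sinus rate was recorded. Reported as an activity ratio: amrinone ED50 (dose giving half-maximal amrinone response) divided by the test-compound dose producing the same response.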

[2] = organism: Canis familiaris; test: The inotropic effect tested in vitro by using isolated blood-perfused dog heart preparations; assay type: functional, Canis lupus familiaris
How it was run: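 Isolated dog papillary muscle, blood-perfused by cross-circulation through cannulated arteries from a pentobarbital-anesthetized, heparinized donor dog. Intra-arterial microsyringe injection; developed tension recorded. Activity ratio = amrinone ED50 (half-maximal amrinone response) / test-compound dose producing an equal response.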

Row | Structure (SMILES) | Activity [1] | Activity [2]
1 | CN(Cc1ccc(F)cc1)CC(O)COc1ccc2nc(O)ccc2c1 (stereo unspecified) | 0 | 2.8
2 | CCN(CCOc1ccccc1)CC(O)COc1ccc2nc(O)ccc2c1 (stereo unspecified) | 0 | 5.3
3 | CCN(CCc1ccccc1)CC(O)COc1ccc2nc(O)ccc2c1 (stereo unspecified) | 0.8 | 6.9
4 | Oc1ccc2cc(OCC(O)CNCc3ccccn3)ccc2n1 (stereo unspecified) | 0 | 0.6
5 | CN(Cc1ccncc1)CC(O)COc1ccc2nc(O)ccc2c1 (stereo unspecified) | 0.1 | 2.3
6 | Oc1ccc2cc(OCC(O)CNCc3ccc(F)cc3)ccc2n1 (stereo unspecified) | 0 | 3.5
7 | Oc1ccc2cc(OCC(O)CNCCCc3ccccc3)ccc2n1 (stereo unspecified) | 0.4 | 3.6
8 | COc1ccc(CNCC(O)COc2ccc3ccc(O)nc3c2)cc1OC (stereo unspecified) | -0.2 | 0
9 | COc1ccc(CNCC(O)COc2cccc3ccc(O)nc23)cc1OC (stereo unspecified) | 0 | 0
10 | CN(CCCSc1ccccc1)CC(O)COc1ccc2nc(O)ccc2c1 (stereo unspecified) | 4.3 | 1.3
11 | CN(Cc1cccnc1)CC(O)COc1ccc2nc(O)ccc2c1 (stereo unspecified) | 0.3 | 1.7
12 | Oc1ccc2cc(OCC(O)CNCc3ccc(Cl)cc3)ccc2n1 (stereo unspecified) | 0 | 4.9
13 | CN(CC[S+]([O-])c1ccccc1)CC(O)COc1ccc2nc(O)ccc2c1 (stereo unspecified) | 0 | 2.3
14 | CN(CCc1ccccn1)CC(O)COc1ccc2nc(O)ccc2c1 (stereo unspecified) | 0 | 2.2
15 | CN(Cc1ccccn1)CC(O)COc1ccc2nc(O)ccc2c1 (stereo unspecified) | 0 | 2.2
16 | CN(Cc1ccc(Cl)cc1)CC(O)COc1ccc2nc(O)ccc2c1 (stereo unspecified) | 0.1 | 4
17 | CCN(Cc1ccccc1)CC(O)COc1cc(F)c2nc(O)ccc2c1 (stereo unspecified) | 0 | 4.1
18 | Cc1ccc(CN(C)CC(O)COc2ccc3nc(O)ccc3c2)cc1 (stereo unspecified) | 0 | 1.7
19 | COc1ccc(CN(C)CC(O)COc2ccc3nc(O)ccc3c2)cc1 (stereo unspecified) | 0.2 | 2.8

Row | Structure (SMILES) | Activity [1] | Activity [2]
20 | CCN(Cc1ccccc1)CC(O)COc1cc(C)c2nc(O)ccc2c1 (stereo unspecified) | -0.4 | 0.8
21 | Oc1ccc2cc(OCC(O)CNCc3cccs3)ccc2n1 (stereo unspecified) | 0.8 | 3.1
22 | CCN(Cc1ccccc1)CC(O)COc1ccc2nc(O)ccc2c1 (stereo unspecified) | 0 | 4
23 | CN(CCCN(C)c1ccccc1)CC(O)COc1ccc2nc(O)ccc2c1 (stereo unspecified) | 0 | 1.3
24 | CN(Cc1ccccc1)CC(O)COc1ccc2c(c1)CCC(=O)N2 (stereo unspecified) | -0.2 | 0.1
25 | CN(CCN(C)c1ccccc1)CC(O)COc1ccc2nc(O)ccc2c1 (stereo unspecified) | 0 | 5
26 | COc1ccc(CNCC(O)COc2ccc3nc(O)ccc3c2)cc1 (stereo unspecified) | 0 | 4.9
27 | COc1ccc(CCNCC(O)COc2ccc3nc(O)ccc3c2)cc1OC (stereo unspecified) | -0.5 | 1.7
28 | Oc1ccc2cc(OCC(O)CNCCc3ccccc3)ccc2n1 (stereo unspecified) | 0 | 1.5
29 | CN(Cc1ccccc1)CC(O)COc1ccc2nc(O)c(C#N)cc2c1 (stereo unspecified) | 1.1 | 1.6
30 | CN(CCS(=O)(=O)c1ccccc1)CC(O)COc1ccc2nc(O)ccc2c1 (stereo unspecified) | 0.1 | 2.1
31 | Oc1ccc2cc(OCC(O)CNCc3ccccc3)ccc2n1 (stereo unspecified) | 0 | 2.2
32 | COc1ccc(CNCC(O)COc2cccc3nc(O)ccc23)cc1OC (stereo unspecified) | 0 | 0
33 | CN(CCSc1ccccc1)CC(O)COc1ccc2nc(O)ccc2c1 (stereo unspecified) | -1.1 | 4.5
34 | CN(Cc1ccccc1)CC(O)COc1ccc2nc(O)ccc2c1 (stereo unspecified) | 0 | 5.1
35 | COc1cccc(CNCC(O)COc2ccc3nc(O)ccc3c2)c1 (stereo unspecified) | 0 | 3.8
36 | CCN(CCCc1ccccc1)CC(O)COc1ccc2nc(O)ccc2c1 (stereo unspecified) | 0.2 | 3.2
37 | COc1ccc(CNCC(O)COc2cc(C)c3nc(O)ccc3c2)cc1OC (stereo unspecified) | 0 | 0.5
38 | COc1ccc(CNCC(O)COc2ccc3[nH]c(=O)ccc3c2)cc1OC (stereo unspecified) [TOBORINONE] | 0 | 5.2
